One experiment deals with human CB1 receptor (Homo sapiens, UniProt P21554). It is filed as binding. The note with it: for inhibition of [3H]CP 55,940 binding to CB1 receptors (in words): concentrations up to 10 μM.
Experiment [1] concerns the target T1, human CB2 receptor (Homo sapiens, UniProt P34972). The experiment in a line: [35S]GTPγS binding assay, HEK293 membranes expressing CB2. Format: biochemical. To be noted: 10 μM GDP. The method, boiled down:
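HEK293 membranes expressing recombinant human CB2 (8 µg/well) were incubated with 0.1 nM [35S]GTPγS, 10 µM GDP, 0.1% (w/v) BSA and test compound (typically 1 nM–10 µM) in 50 mM Tris-HCl pH 7.4, 3 mM MgCl2, 0.2 mM EGTA, 100 mM NaCl. Nonspecific binding was set with 10 µM unlabeled GTPγS. Reactions were stopped by filtration. Duplicates, three experiments.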
(In general: GTPγS is a poorly hydrolysed GTP analogue; its binding reports G protein activation.)

The target in experiment [2] is T1, human CB2 receptor. It is filed as binding. The note with it: for selectivity for CB2 versus CB1 (in words): from radioligand binding at CB2 and CB1.
[3] abbreviates: log (EC50, Molar) GTPγS binding CB2, 0.1 nM [35S]GTPγS.
[4] abbreviates: Ki (μM) CB2, [3H]CP 55,940 tracer at 1.5 nM.
The mark [5] stands for this setting: read-out: log (Ki, Molar) CB1 (converted), [3H]CP 55,940 tracer at 1.5 nM.
[6] abbreviates: EC50 GTPγS binding, 0.1 nM [35S]GTPγS.

For orientation: Ki means the dissociation constant of the complex between target and ligand, obtained from inhibition or displacement. A word on the EC50: it is the concentration at which the effect is half-maximal. Higher therefore signals lower potency in that assay.

Read-outs that look alike come from different tables or passages of the source. Where only a bound is given, the exact number is not on record here.

Sequence of human CB1 receptor (P21554 whole entry): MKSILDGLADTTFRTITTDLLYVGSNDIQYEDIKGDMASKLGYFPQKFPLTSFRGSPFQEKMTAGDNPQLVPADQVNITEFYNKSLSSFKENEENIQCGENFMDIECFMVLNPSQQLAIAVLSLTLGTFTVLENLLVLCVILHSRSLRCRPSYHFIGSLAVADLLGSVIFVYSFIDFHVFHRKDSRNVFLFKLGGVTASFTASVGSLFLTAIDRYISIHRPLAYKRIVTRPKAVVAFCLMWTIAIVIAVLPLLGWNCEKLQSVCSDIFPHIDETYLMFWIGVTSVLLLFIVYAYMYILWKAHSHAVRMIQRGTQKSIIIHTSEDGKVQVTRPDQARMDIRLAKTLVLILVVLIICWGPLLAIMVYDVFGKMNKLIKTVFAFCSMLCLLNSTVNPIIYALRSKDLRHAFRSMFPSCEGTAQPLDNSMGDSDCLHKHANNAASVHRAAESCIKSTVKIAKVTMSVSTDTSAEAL
T1 sequence (P34972 whole entry): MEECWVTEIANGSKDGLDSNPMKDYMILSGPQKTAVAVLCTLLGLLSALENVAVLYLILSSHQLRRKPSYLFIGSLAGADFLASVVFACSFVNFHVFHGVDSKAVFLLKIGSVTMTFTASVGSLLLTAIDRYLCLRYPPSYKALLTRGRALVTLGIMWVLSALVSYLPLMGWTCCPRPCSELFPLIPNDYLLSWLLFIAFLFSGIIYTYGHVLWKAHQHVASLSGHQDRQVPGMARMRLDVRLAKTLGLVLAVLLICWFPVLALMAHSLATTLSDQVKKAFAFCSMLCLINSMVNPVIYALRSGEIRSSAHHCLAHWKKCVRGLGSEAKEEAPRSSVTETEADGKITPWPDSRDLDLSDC

As for `CCc1c(C)sc(NC(=O)C(Sc2ccccc2)c2ccccc2)c1C(=O)OC` (stereo not drawn) [Compound 3, methyl 4-ethyl-5-methyl-2-(2-phenyl-2 (phenylthio)acetamido)thiophene-3-carboxylate], the inhibition constant Ki at human CB1 receptor worked out at 1600 nM; at human CB2 receptor [2] (setting [4]), 0.8 µM. For the same compound, the response at human CB2 receptor [1] (setting [3]) was half-maximal at 39.8 nM (EC50). In addition, the “selectivity for CB2 versus CB1 (in words)” value (shortened to “selectivity”) on human CB2 receptor [2] is given as “only weakly selective”.

Turning to `CC1CCN(C(NC(=O)c2ccc(C(C)(C)C)cc2)C(Cl)(Cl)Cl)CC1` (stereo not drawn) [Compound 4, 4-(tert-butyl)-N-(2,2,2-trichloro-1-(4-methylpiperidin-1 yl)ethyl)benzamide], the Ki on human CB1 receptor was over 10000 nM; at human CB1 receptor (setting [5]), over 10000 nM; on human CB2 receptor [2] (setting [4]), 0.2 µM; on human CB2 receptor [2] (log (Ki, Molar) CB2, [3H]CP 55,940 tracer at 1.5 nM), 0.251 µM. At human CB1 receptor, the “inhibition of [3H]CP 55,940 binding to CB1 receptors (in words)” value was “no detectable inhibition”. In addition, at human CB2 receptor [1] (setting [6]), a half-maximal effect (EC50) was put at 80 nM. At human CB2 receptor [2], the “selectivity” value was “selectively bind CB2 receptors”.

For the compound `CC(C)c1cc(C2CCCN2C(=O)c2cc(-c3ccc4c(c3)OCO4)on2)no1` (stereo not drawn) [Compound 1, (5-(benzo[d][1,3]dioxol-5-yl)isoxazol-3-yl)(2-(5-isopropylisoxazol-3-yl)pyrrolidin-1-yl)methanone], the values for the inhibition constant Ki on human CB1 receptor, at human CB1 receptor (setting [5]) and at human CB2 receptor [2] (setting [4]) were over 10000 nM, over 10000 nM and 2.3 µM, respectively. The “inhibition of [3H]CP 55,940 binding to CB1 receptors (in words)” value on human CB1 receptor is given as “no measurable inhibition”. For the same compound, at human CB2 receptor [1] (setting [6]), it took 500 nM to reach a half-maximal effect (EC50). For the same compound, the “selectivity” value on human CB2 receptor [2] is on record as “selectively bind CB2 receptors”.

On to `c1ccc(Nc2nc3ccccc3nc2Nc2ccccc2)cc1` [Compound 2, N2,N3-diphenylquinoxaline-2,3-diamine], for which the inhibitory constant (Ki) on human CB1 receptor was determined as 1800 nM; at human CB2 receptor [2] (setting [4]) it was 1.1 µM. The compound further had an EC50 on human CB2 receptor [1] (setting [3]) of 501 nM. In addition, on human CB2 receptor [2], the “selectivity” value is “only weakly selective”.

Values taken from article PMC6219460 (SLAS discovery : advancing life sciences R & D, 2017).
